Assays:
Format in all cases: functional
[1] = tested on: Enterobacter cloacae; test: Antibacterial activity against Enterobacter cloacae by broth dilution method
[2] = tested on: Proteus mirabilis; test: Antibacterial activity against Proteus mirabilis by broth dilution method
[3] = tested on: Acinetobacter baumannii; test: Antibacterial activity against Acinetobacter baumannii by broth dilution method
Procedure, shortened: (§1)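 Broth microdilution per CLSI in panels spanning a dilution range of each agent. Cation-adjusted Mueller-Hinton broth, final inoculum 5 × 10^5 CFU/ml from a 0.5 McFarland suspension. Incubated overnight at 35°C in ambient air, with quality control strains in each run. MIC reported; values at or below the lowest concentration tested are given as that concentration.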

[4] = tested on: Citrobacter freundii; test: Antibacterial activity against Citrobacter freundii by broth dilution method; procedure, shortened: as §1
[5] = tested on: Klebsiella pneumoniae; test: Antibacterial activity against Klebsiella pneumoniae by broth dilution method; procedure, shortened: as §1
[6] = tested on: Haemophilus influenzae; test: Antibacterial activity against Haemophilus influenzae by broth dilution method
Procedure, shortened: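 Broth microdilution per CLSI using Haemophilus Test Medium broth, seeded from a 0.5 McFarland suspension. Incubated overnight at 35°C in ambient air, with quality control strains in each run. MIC read against a tested dilution range; values at the low limit are given as the lowest concentration.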

[7] = tested on: Escherichia coli; test: Antibacterial activity against ciprofloxacin susceptible Escherichia coli by broth dilution method; procedure, shortened: as §1
[8] = tested on: Streptococcus agalactiae; test: Antibacterial activity against Streptococcus agalactiae by broth dilution method
Procedure, shortened: (§2)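 Streptococci were tested by CLSI broth microdilution in Mueller-Hinton broth with 3% lysed horse blood, seeded from a 0.5 McFarland suspension. Incubated overnight at 35°C in ambient air, with quality control strains in each run. MIC taken over a per-agent dilution range.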

[9] = tested on: Staphylococcus aureus; test: Antibacterial activity against ciprofloxacin susceptible and methicillin resistant Staphylococcus aureus by broth dilution method
Procedure, shortened: (§3)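 Clinical isolates tested by CLSI broth microdilution in panels holding serial twofold drug dilutions in cation-adjusted Mueller-Hinton broth. Final inoculum 5 × 10^5 CFU/ml was made from a 0.5 McFarland suspension. Plates were incubated overnight at 35°C in ambient air, and the MIC was read as the lowest concentration inhibiting growth. Quality control strains were included in each run.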

[10] = tested on: Streptococcus pyogenes; test: Antibacterial activity against Streptococcus pyogenes by broth dilution method; procedure, shortened: as §2
[11] = tested on: Staphylococcus epidermidis; test: Antibacterial activity against methicillin resistant coagulase negative Staphylococcus epidermidis by broth dilution method
[12] = tested on: Staphylococcus; test: Antibacterial activity against methicillin resistant coagulase negative Staphylococcus by broth dilution method
[13] = tested on: Staphylococcus aureus; test: Antibacterial activity against methicillin susceptible Staphylococcus aureus by broth dilution method
[14] = tested on: Escherichia coli; test: Antibacterial activity against ciprofloxacin resistant Escherichia coli by broth dilution method; procedure, shortened: as §3
[15] = tested on: Streptococcus pneumoniae; test: Antibacterial activity against Levofloxacin susceptible Streptococcus pneumoniae by broth dilution method
Procedure, shortened: (§4)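 Streptococcus pneumoniae clinical isolates tested by CLSI broth microdilution. A 0.5 McFarland suspension was diluted into Mueller-Hinton broth with 3% lysed horse blood, then tested against serial drug dilutions. Plates were incubated overnight at 35°C in ambient air, and the MIC was read as the lowest inhibitory concentration. Quality control strains were included in each run.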

[16] = tested on: Streptococcus viridans; test: Antibacterial activity against Streptococcus viridans by broth dilution method; procedure, shortened: as §2
[17] = tested on: Staphylococcus aureus; test: Antibacterial activity against ciprofloxacin and methicillin resistant Staphylococcus aureus by broth dilution method; procedure, shortened: as §3
[18] = tested on: Streptococcus pneumoniae; test: Antibacterial activity against Levofloxacin resistant Streptococcus pneumoniae by broth dilution method; procedure, shortened: as §4
[19] = tested on: Pseudomonas aeruginosa; test: Antibacterial activity against Pseudomonas aeruginosa by broth dilution method
[20] = tested on: Enterococcus faecalis; test: Antibacterial activity against Enterococcus faecalis by broth dilution method
[21] = tested on: Enterococcus faecium; test: Antibacterial activity against Enterococcus faecium by broth dilution method; procedure, shortened: as §3
[22] = tested on: Enterococcus faecalis; test: Antibacterial activity against vancomycin resistant Enterococcus faecalis by broth dilution method
[23] = tested on: Enterococcus faecium; test: Antibacterial activity against vancomycin resistant Enterococcus faecium by broth dilution method; procedure, shortened: as §3

C[C@@H](O)[C@H]1C(=O)N2C(C(=O)O)=C(SCCNC=N)C[C@H]12 [IMIPENEM ANHYDROUS]
> 32 µg/mL: MIC90 [3]
8 µg/mL: MIC90 [2]
4 µg/mL: MIC90 [1] | MIC90 [5] | MIC90 [6]
2 µg/mL: MIC50 [2] | MIC50 [3] | MIC90 [4]
1 µg/mL: MIC50 [1] | MIC50 [4] | MIC50 [6]
0.5 µg/mL: MIC50 [5]

CO/N=C(\C(=O)N[C@@H]1C(=O)N2C(C(=O)O)=C(CSc3nc(=O)c(O)nn3C)CS[C@H]12)c1csc(N)n1 [CEFTRIAXONE]
≤ 0.03 µg/mL: MIC50 [2] | MIC50 [6] | MIC90 [6]
2 µg/mL: MIC90 [15] | MIC90 [18]
4 µg/mL: MIC50 [13] | MIC90 [13]
64 µg/mL: MIC90 [14]
≤ 0.06 µg/mL: MIC50 [8] | MIC [10] | MIC50 [10] | MIC90 [10]
0.12 µg/mL: MIC90 [8]
1 µg/mL: MIC50 [15] | MIC50 [18]
0.06 µg/mL: MIC50 [7]
> 8 µg/mL: MIC50 [1] | MIC90 [1] | MIC90 [2] | MIC90 [7] | MIC50 [3] | MIC90 [3] | MIC50 [9] | MIC90 [9] | MIC50 [11] | MIC90 [11] | MIC50 [12] | MIC90 [12] | MIC50 [14] | MIC90 [4] | MIC50 [5] | MIC90 [5] | MIC50 [17] | MIC90 [17] | MIC [19] | MIC50 [19] | MIC90 [19]
0.25 µg/mL: MIC50 [4] | MIC50 [16]
0.5 µg/mL: MIC90 [16]

CC(=O)NC[C@H]1CN(c2ccc(N3CCOCC3)c(F)c2)C(=O)O1 [LINEZOLID]
1 µg/mL: MIC [8] | MIC50 [8] | MIC90 [8] | MIC50 [20] | MIC50 [10] | MIC90 [10] | MIC50 [11] | MIC50 [22] | MIC50 [12] | MIC50 [15] | MIC90 [15] | MIC50 [16] | MIC50 [18] | MIC90 [18]
2 µg/mL: MIC50 [9] | MIC90 [9] | MIC90 [20] | MIC90 [11] | MIC50 [21] | MIC90 [21] | MIC90 [22] | MIC90 [12] | MIC50 [13] | MIC90 [13] | MIC90 [16] | MIC50 [17] | MIC90 [17] | MIC50 [23] | MIC90 [23]
